The results in this text go back to ChEMBL document CHEMBL5131524, “Design and Synthesis of Tranylcypromine-Derived LSD1 Inhibitors with Improved hERG and Microsomal Stability Profiles” (ACS Med Chem Lett, 2022).

A short description of data set [1]: Metabolic stability in rat liver microsomes assessed as compound remaining and measured after 60 mins in presence of beta-NADPH by liquid chromatography tandem mass spectrometry analysis. The format is ADME, Microsome. The conditions noted are these: read-out: Stability. An outline of the steps: (§1)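 Percent of compound remaining after 60 min incubation with liver microsomes of each species (human, rat, mouse). Values are the mean of three independent experiments.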

The target in data set [2] is T1, Amine oxidase [flavin-containing] A (Homo sapiens, UniProt P21397).
T1 sequence (P21397 whole entry): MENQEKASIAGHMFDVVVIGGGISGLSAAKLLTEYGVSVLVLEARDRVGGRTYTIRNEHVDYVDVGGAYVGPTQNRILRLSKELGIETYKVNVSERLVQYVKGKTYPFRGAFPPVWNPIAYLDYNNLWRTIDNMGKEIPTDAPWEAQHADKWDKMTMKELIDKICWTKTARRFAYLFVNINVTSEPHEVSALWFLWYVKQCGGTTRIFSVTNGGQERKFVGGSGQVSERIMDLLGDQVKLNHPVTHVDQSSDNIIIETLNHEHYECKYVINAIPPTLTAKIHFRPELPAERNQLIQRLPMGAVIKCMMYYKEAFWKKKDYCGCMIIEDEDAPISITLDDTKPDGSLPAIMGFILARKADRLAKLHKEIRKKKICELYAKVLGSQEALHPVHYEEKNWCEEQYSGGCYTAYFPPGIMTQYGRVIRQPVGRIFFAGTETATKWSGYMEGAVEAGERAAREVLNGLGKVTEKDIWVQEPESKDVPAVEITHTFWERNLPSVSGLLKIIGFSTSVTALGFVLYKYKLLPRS
Kind of data set: Inhibition of MAO-A (unknown origin) using tyramine as substrate and measured after 10 mins by peroxidase-coupled reaction method.

Data set [3] is described as follows: Metabolic stability in human liver microsomes assessed as compound remaining and measured after 60 mins in presence of beta-NADPH by liquid chromatography tandem mass spectrometry analysis. The format is ADME, Microsome. The conditions noted are these: read-out: Stability. An outline of the steps:
as §1

A short description of data set [4]: Metabolic stability in mouse liver microsomes assessed as compound remaining and measured after 60 mins in presence of beta-NADPH by liquid chromatography tandem mass spectrometry analysis. Particulars: read-out: Stability. It counts as ADME, Microsome. The procedure, abridged: as §1
The target of data set [5] is T2, Amine oxidase [flavin-containing] B (Homo sapiens, UniProt P27338).
T2 sequence (P27338 whole entry): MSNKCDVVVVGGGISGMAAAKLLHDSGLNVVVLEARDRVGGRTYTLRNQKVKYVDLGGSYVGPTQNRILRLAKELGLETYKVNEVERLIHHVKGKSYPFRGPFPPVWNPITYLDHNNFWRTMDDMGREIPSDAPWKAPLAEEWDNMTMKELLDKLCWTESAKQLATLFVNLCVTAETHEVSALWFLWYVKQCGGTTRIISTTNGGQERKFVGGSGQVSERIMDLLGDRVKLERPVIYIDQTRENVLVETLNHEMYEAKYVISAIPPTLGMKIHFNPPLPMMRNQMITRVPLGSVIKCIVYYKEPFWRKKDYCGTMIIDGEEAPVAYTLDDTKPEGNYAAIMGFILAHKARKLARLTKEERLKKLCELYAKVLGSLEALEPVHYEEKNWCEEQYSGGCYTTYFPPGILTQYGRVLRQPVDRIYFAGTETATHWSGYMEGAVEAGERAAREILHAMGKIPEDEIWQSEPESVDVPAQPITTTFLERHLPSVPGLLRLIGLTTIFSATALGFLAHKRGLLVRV
Kind of data set: Inhibition of MAO-B (unknown origin) using tyramine as substrate and measured after 10 mins by peroxidase-coupled reaction method.

The target of a further data set is hERG (KCNH2) (Homo sapiens, UniProt Q12809). Kind of data set: Inhibition of human ERG expressed in human HEK293 cells at 10 uM for 2 mins by whole-cell patch-clamp system. The format is toxicity, cell-based. The conditions noted are these: HEK293 cells expressing human ERG. The procedure, abridged: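 hERG inhibition was measured by automated patch clamp in HEK293 cells expressing hERG. Values are the mean of three independent experiments.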
hERG (KCNH2), sequence (Q12809 whole entry): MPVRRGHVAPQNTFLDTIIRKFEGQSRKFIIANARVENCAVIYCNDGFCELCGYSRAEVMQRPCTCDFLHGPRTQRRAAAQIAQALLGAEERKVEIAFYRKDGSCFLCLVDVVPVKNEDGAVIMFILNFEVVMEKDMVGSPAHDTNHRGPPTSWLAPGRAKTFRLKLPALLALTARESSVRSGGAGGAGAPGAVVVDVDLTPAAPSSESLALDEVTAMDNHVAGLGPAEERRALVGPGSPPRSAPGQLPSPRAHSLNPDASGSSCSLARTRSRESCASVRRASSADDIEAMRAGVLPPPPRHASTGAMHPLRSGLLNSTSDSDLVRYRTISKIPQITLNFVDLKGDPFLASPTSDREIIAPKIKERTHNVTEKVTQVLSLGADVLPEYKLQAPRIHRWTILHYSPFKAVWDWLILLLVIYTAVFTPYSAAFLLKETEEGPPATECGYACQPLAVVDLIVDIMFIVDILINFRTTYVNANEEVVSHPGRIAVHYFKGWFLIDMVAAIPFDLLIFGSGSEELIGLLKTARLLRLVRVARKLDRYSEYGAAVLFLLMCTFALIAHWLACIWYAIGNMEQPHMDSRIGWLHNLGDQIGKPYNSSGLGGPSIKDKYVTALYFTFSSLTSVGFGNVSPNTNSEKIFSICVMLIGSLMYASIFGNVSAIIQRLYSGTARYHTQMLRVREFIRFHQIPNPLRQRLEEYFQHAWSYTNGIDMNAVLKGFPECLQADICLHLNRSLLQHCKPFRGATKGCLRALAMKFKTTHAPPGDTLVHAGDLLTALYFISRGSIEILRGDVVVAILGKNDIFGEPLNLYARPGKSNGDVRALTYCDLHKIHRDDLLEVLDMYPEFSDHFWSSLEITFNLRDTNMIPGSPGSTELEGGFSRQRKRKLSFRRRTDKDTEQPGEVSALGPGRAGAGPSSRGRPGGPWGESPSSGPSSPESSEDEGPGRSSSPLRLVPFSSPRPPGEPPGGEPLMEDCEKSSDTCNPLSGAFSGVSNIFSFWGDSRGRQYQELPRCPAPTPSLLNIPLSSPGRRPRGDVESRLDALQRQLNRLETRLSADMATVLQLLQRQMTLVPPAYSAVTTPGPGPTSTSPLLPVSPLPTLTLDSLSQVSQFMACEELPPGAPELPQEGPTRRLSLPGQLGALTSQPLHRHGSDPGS
A general note: The patch-clamp technique gives a direct electrical read-out from membranes.

Data set [6] can be described thus: Cmax in ICR mouse serum at 10 mg/kg, ip. It counts as ADME, organism-based. Also on record: dose 10 mg/kg, route ip. The procedure, abridged: (§2)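 Single intraperitoneal injection, 10 mg/5 mL per kilogram, to male ICR mice aged eight weeks (n = 3). Serum concentration–time profiles were measured, giving AUC0–∞ […], Cmax, Tmax and serum half-life.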

A short description of data set [7]: AUC (0-infinity) in ICR mouse at 10 mg/kg, ip. The format is ADME, organism-based. Also on record: time infinity, dose 10 mg/kg, route ip. Particulars: in vivo. An outline of the steps:
as §2

Data set [8] can be described thus: Half life in ICR mouse serum at 10 mg/kg, ip. It counts as ADME, organism-based. An outline of the steps: as §2
Data set [9] can be described thus: Tmax in ICR mouse serum at 10 mg/kg, ip. It counts as ADME, organism-based. The procedure, abridged:
as §2

Broadly, the Ki is the equilibrium dissociation constant of an inhibitor or competing ligand from its target. A lower Ki goes with higher affinity. Take `O=C(CN[C@@H]1C[C@H]1c1cc(F)cc(F)c1OCc1cccnc1F)N1CCC2(CCNC2)CC1`: the remaining at 1 h is 55% in data set [1], 45% in [3] and 73% in data set [4]. The Ki in data set [2] and in data set [5] was over 250 µM in each case.

As usually defined, the inhibition is the share of the control response that was lost under treatment. Read a low inhibition as a weak effect. Compound `COCCN1CCN(C(=O)CNC2CC2c2cc(F)cc(F)c2OCc2cnn(C)c2)CC1` (configuration not stated) had an inhibition at 2 min, 10 µM against hERG (KCNH2) of 14%.

`COCCN1CCN(C(=O)CNC2CC2c2cc(F)cc(F)c2OCc2ccccc2)CC1` (configuration not stated): the inhibition at 2 min, 10 µM against hERG (KCNH2) turned out to be 50%.

Consider `COCCN1CCN(C(=O)CNC2CC2c2cc(F)cc(F)c2OCCc2ccc(F)cc2)CC1` (configuration not stated), for which, at hERG (KCNH2), the inhibition at 2 min, 10 µM was over 100%.

In the case of `O=C(CNC1CC1c1cc(F)cc(F)c1OCc1cccnc1F)N1CCC(N2CC3CCC(C2)N3)CC1` (configuration not stated), the remaining at 1 h in [1] was found to be 24%; in data set [3] it was 0%; in data set [4], 25%. Also, the inhibition at 2 min, 10 µM against hERG (KCNH2) was 23%.

`COCCN1CCN(C(=O)CNC2CC2c2cc(F)cc(F)c2OCc2cc[nH]n2)CC1` (configuration not stated) gave an inhibition at 2 min, 10 µM at hERG (KCNH2) of 8%.

Turning to `O=C(CNC1CC1c1cc(F)cc(F)c1OCc1cccnc1F)N1CCC2(CCCN2)CC1` (configuration not stated), the remaining at 1 h in [1] was found to be 20%; in data set [3], 41%; in data set [4], 42%. Also, at hERG (KCNH2), the inhibition at 2 min, 10 µM is 62%.

On to `COCCN1CCN(C(=O)CNC2CC2c2cc(F)cc(F)c2OCc2cccnc2F)CC1` (configuration not stated), for which, at hERG (KCNH2), the inhibition at 2 min, 10 µM is 21%.

With `O=C(CNC1CC1c1cc(F)cc(F)c1OCc1cccnc1F)N1CCC2(CCNC2)CC1` (configuration not stated), the remaining at 1 h turned out to be 56% in [1], 44% in data set [3] and 73% in [4]. The compound further came in with an inhibition at 2 min, 10 µM against hERG (KCNH2) of 10%.

As for `O=C(CNC1CC1c1cc(F)cc(F)c1OCc1cccnc1F)N1CCC(N2CC3CCC(C2)O3)CC1` (configuration not stated), the remaining at 1 h in data set [1], in data set [3] and in data set [4] was 0% each time. Further, at hERG (KCNH2), the inhibition at 2 min, 10 µM was found to be 32%.

In the case of `COCCN1CCN(C(=O)CNC2CC2c2cc(F)cc(F)c2OCc2ccnc(F)c2)CC1` (configuration not stated), on hERG (KCNH2), the inhibition at 2 min, 10 µM worked out at 46%.

As to `COCCN1CCN(C(=O)CNC2CC2c2cc(F)cc(F)c2OCCc2ccccc2)CC1` (configuration not stated), at hERG (KCNH2), the inhibition at 2 min, 10 µM was found to be 76%.

Usually Cmax stands for the maximum level reached in the sampled fluid or tissue. As a reminder, the AUC(0-inf) is the area under the concentration-time curve extrapolated to infinity. One may read the half-life as the time needed for the level to fall by half in the phase considered. Read a low half-life as rapid decline. For orientation: Tmax means the time from dosing to the highest level. On to `O=C(CN[C@H]1C[C@@H]1c1cc(F)cc(F)c1OCc1cccnc1F)N1CCC2(CCNC2)CC1`, for which the peak level in [6] (Cmax) was 3030 nM. In addition, the remaining at 1 h is 62% in data set [1], 38% in data set [3] and 62% in [4]. Further, the Ki in data set [2] and in data set [5] was over 250 µM in each case. The compound also yielded an AUC(0-inf) in [7] of 5.09 µM·h. This compound had a half-life in data set [8] of 234 min. Moreover, the Tmax in data set [9] was 30 min.

Compound `CN1CCN(C(=O)CNC2CC2c2cc(F)cc(F)c2OCc2ccccc2)CC1` (racemic) came in with a Cmax in data set [6] of 960 nM. In [7], this compound returned an AUC(0-inf) of 0.98 µM·h. In data set [8], this compound gave a half-life of 57 min. For the same compound, the inhibition at 2 min, 10 µM at hERG (KCNH2) stood at 51%. For the same compound, in data set [9], the Tmax is 15 min.
